From ChEMBL document CHEMBL3872202, “Synthesis and biofilm formation reduction of pyrazole-4-carboxamide derivatives in some Staphylococcus aureus strains” (Eur J Med Chem, 2016)

Tests used:
Staphylococcus aureus [1] = test: Antibiofilm activity against Staphylococcus aureus ATCC 6538 after 24 hrs by crystal-violet stain based assay; format: functional; details: ATCC 6538, 24 h
How it was run: (§1)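 Biofilm prevention: diluted bacterial suspension (OD about 0.040 at 570 nm) with sub-MIC concentrations from 300 to 0.3 added at time zero, 37 °C for 24 h in 24-well polystyrene plates. Wells washed three times with PBS, stained with 0.1% crystal violet for 30 min, and the stain redissolved in ethanol. OD read at 600 nm. Percent inhibition taken against untreated control wells. Triplicate, repeated at least twice.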

Staphylococcus aureus [2] = test: Antibiofilm activity against Staphylococcus aureus ATCC 25923 after 24 hrs by crystal-violet stain based assay; format: functional; details: ATCC 25923, 24 h; how it was run: as §1
Staphylococcus aureus [3] = test: Antibiofilm activity against Staphylococcus aureus ATCC 29213 after 24 hrs by crystal-violet stain based assay; format: functional; details: ATCC 29213, 24 h; how it was run: as §1
Staphylococcus aureus [4] = test: Inhibition of Staphylococcus aureus ATCC 6538 planktonic growth at 250 uM after 24 hrs by microbroth dilution method
Staphylococcus aureus [5] = test: Inhibition of Staphylococcus aureus ATCC 29213 planktonic growth at 250 uM after 24 hrs by microbroth dilution method
Staphylococcus aureus [6] = test: Inhibition of Staphylococcus aureus ATCC 25923 planktonic growth at 250 uM after 24 hrs by microbroth dilution method
Staphylococcus aureus [7] = test: Antibiofilm activity against Staphylococcus aureus ATCC 25923 after 24 hrs by safranin staining based assay; format: functional; details: ATCC 25923, 24 h
Staphylococcus aureus [8] = test: Antibiofilm activity against Staphylococcus aureus ATCC 6538 after 24 hrs by safranin staining based assay; format: functional; details: ATCC 6538, 24 h
Staphylococcus aureus [9] = test: Antibiofilm activity against Staphylococcus aureus ATCC 29213 after 24 hrs by safranin staining based assay; format: functional; details: ATCC 29213, 24 h
Staphylococcus aureus [10] = test: Antivirulence activity against Staphylococcus aureus ATCC 29213 infected in Galleria mellonella larvae assessed as increase in larvae survival at 1 mg/kg administered as single dose pretreated for 1 hr followed by bacterial infection measured every 24 hrs for 72 hrs relative to control; format: functional
How it was run: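 Galleria mellonella larvae given a single 1 mg/kg injection in PBS with 3% DMSO 1 h before inoculation with live S. aureus ATCC 29213, injected into alternate prolegs. Controls: untouched larvae, uninfected vehicle-injected larvae, uninfected compound-treated larvae, and vehicle-pretreated infected larvae. Larvae held at 37 °C, survival checked at 24, 48 and 72 h. Three replicates of four larvae per group, Tukey post hoc test.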

[11] = Toxicity in Galleria mellonella assessed as effect on larval weight at 1 mg/kg administered as single dose measured every 24 hrs for 72 hrs; format: organism-based; details: in vivo
How it was run: (§2)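 Uninfected larvae given a single 1 mg/kg injection in PBS with 3% DMSO, alongside untreated and vehicle-only groups, three replicates of four larvae each. Larvae kept in starvation and monitored for weight loss and time to pupation/chrysalis formation as sub-lethal endpoints. Groups compared statistically.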

[12] = Toxicity in Galleria mellonella assessed as effect on larval survival at 1 mg/kg administered as single dose measured every 24 hrs for 72 hrs; format: organism-based; details: in vivo
How it was run: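 Larvae held at 37 °C and given a single 1 mg/kg injection in PBS with 3% DMSO. Controls were untreated larvae and vehicle-injected larvae. Three replicates of four larvae per group. Survival checked at 24, 48 and 72 h after injection. Results given as mean with SD and compared by post hoc Tukey test (P < 0.05).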

[13] = Toxicity in Galleria mellonella assessed as effect on time to pupation at 1 mg/kg administered as single dose measured every 24 hrs for 72 hrs; format: organism-based; details: in vivo; how it was run: as §2

Row | SMILES | IC50 (Staphylococcus aureus [1]) [µM] | IC50 (Staphylococcus aureus [2]) [µM] | IC50 (Staphylococcus aureus [3]) [µM] | IC50 (Staphylococcus aureus [7]) [µM] | IC50 (Staphylococcus aureus [8]) [µM] | IC50 (Staphylococcus aureus [9]) [µM] | growth inhibition (GI) (Staphylococcus aureus [4]) | growth inhibition (GI) (Staphylococcus aureus [5]) | growth inhibition (GI) (Staphylococcus aureus [6]) | fold change (FC) (Staphylococcus aureus [10]) | Activity [11] | Activity [12] | Activity [13]
1 | CCOC(=O)c1c(C)n[nH]c1N | 82 | 378 | 62 |  |  |  | Non-Toxic | Non-Toxic | Non-Toxic |  |  |  | 
2 | CCOC(=O)c1cnn(-c2ccccn2)c1N | 91 | 102 | 31 |  |  |  | Non-Toxic | Non-Toxic | Non-Toxic |  |  |  | 
3 | CCn1nc(C)cc1C(=O)/C(=N\Nc1cccc(Cl)c1)C(=O)O |  |  |  | 20 | 11 | 16 |  |  |  |  |  |  | 
4 | CCOC(=O)c1cnn(C)c1N |  | 159 | 152 |  |  |  | Non-Toxic | Non-Toxic | Non-Toxic |  |  |  | 
5 | CCOC(=O)c1cnn(-c2ccc(S(N)(=O)=O)cc2)c1N | 142 | 77 | 28 |  |  |  | Non-Toxic | Non-Toxic | Non-Toxic |  |  |  | 
6 | CCOC(=O)/C(=N/Nc1cccc(C)c1)C(=O)c1cc(C)nn1CC |  |  |  | 10 | 43 | 1.7 |  |  |  |  |  |  | 
7 | CCOC(=O)/C(=N/Nc1ccccc1F)C(=O)c1cc(C)nn1CC |  |  |  | 42 | 0.9 | 13 |  |  |  |  |  |  | 
8 | CCOC(=O)c1cn[nH]c1N | 85 | 213 | 83 |  |  |  | Non-Toxic | Non-Toxic | Non-Toxic |  |  |  | 
9 | CC(=O)/C(=C\NNc1cc(Cl)ccc1Cl)C(=O)Nc1ccccc1 | 32 | 2.3 | 2.5 |  |  |  | Non-Toxic | Non-Toxic | Non-Toxic | 1.6 | Non-Toxic | Non-Toxic | Non-Toxic

More lines, main results first:

Row | IC50 (Staphylococcus aureus [1]) [µM] | IC50 (Staphylococcus aureus [2]) [µM] | IC50 (Staphylococcus aureus [3]) [µM] | IC50 (Staphylococcus aureus [7]) [µM] | IC50 (Staphylococcus aureus [8]) [µM] | IC50 (Staphylococcus aureus [9]) [µM] | SMILES | growth inhibition (GI) (Staphylococcus aureus [4]) | growth inhibition (GI) (Staphylococcus aureus [5]) | growth inhibition (GI) (Staphylococcus aureus [6]) | fold change (FC) (Staphylococcus aureus [10]) | Activity [11] | Activity [12] | Activity [13]
10 | 103 | 161 | 169 |  |  |  | Cc1c(C(=O)Nc2ccccc2)cnn1-c1cccc(Cl)c1 | Non-Toxic | Non-Toxic | Non-Toxic |  |  |  | 
11 | 30 | 552 | 38 |  |  |  | Cc1c(C(=O)Nc2ccccc2)cnn1-c1ccc(Cl)cc1 | Non-Toxic | Non-Toxic | Non-Toxic |  |  |  | 
12 | 55 | 434 | 127 |  |  |  | Cc1c(C(=O)Nc2ccccc2)cnn1-c1ccc([N+](=O)[O-])cc1 | Non-Toxic | Non-Toxic | Non-Toxic |  |  |  | 
13 |  | 64 | 46 |  |  |  | Cc1c(C(=O)Nc2ccccc2)cnn1-c1ccc(C(F)(F)F)cc1 | Non-Toxic | Non-Toxic | Non-Toxic |  |  |  | 
14 | 95 | 222 | 34 |  |  |  | CCOC(=O)c1cnn(-c2ccccc2)c1N | Non-Toxic | Non-Toxic | Non-Toxic |  |  |  | 
15 |  | 92 | 52 |  |  |  | Cc1c(C(=O)Nc2ccccc2)cnn1-c1cc(Cl)ccc1Cl | Non-Toxic | Non-Toxic | Non-Toxic |  |  |  | 
16 | 90 | 64 | 46 |  |  |  | Cc1c(C(=O)Nc2ccccc2)cnn1-c1cccc([N+](=O)[O-])c1 | Non-Toxic | Non-Toxic | Non-Toxic |  |  |  | 
17 | 81 | 61 | 89 |  |  |  | Cc1c(C(=O)Nc2ccccc2)cnn1-c1cc(F)ccc1F | Non-Toxic | Non-Toxic | Non-Toxic |  |  |  | 
18 | 77 | 112 | 309 |  |  |  | Cc1c(C(=O)Nc2ccccc2)cnn1-c1ccccc1 | Non-Toxic | Non-Toxic | Non-Toxic |  |  |  | 
19 | 64 | 76 | 54 |  |  |  | Cc1cc(C(=O)Nc2ccccc2)nn1-c1ccccc1 | Non-Toxic | Non-Toxic | Non-Toxic |  |  |  | 
20 | 54 | 74 | 123 |  |  |  | Cc1cc(C(=O)Nc2ccccc2)n(-c2ccccc2)n1 | Non-Toxic | Non-Toxic | Non-Toxic |  |  |  | 
